Experiments:
h-NTPDase1 = molecular target: T1, h-NTPDase1 (Homo sapiens, UniProt P49961); assay: h-NTPDase activity assay; format: biochemical; settings: for inhibition at 100 µM: read-out: % Inhibition h-NTPDase1
T1 sequence (P49961 1-510): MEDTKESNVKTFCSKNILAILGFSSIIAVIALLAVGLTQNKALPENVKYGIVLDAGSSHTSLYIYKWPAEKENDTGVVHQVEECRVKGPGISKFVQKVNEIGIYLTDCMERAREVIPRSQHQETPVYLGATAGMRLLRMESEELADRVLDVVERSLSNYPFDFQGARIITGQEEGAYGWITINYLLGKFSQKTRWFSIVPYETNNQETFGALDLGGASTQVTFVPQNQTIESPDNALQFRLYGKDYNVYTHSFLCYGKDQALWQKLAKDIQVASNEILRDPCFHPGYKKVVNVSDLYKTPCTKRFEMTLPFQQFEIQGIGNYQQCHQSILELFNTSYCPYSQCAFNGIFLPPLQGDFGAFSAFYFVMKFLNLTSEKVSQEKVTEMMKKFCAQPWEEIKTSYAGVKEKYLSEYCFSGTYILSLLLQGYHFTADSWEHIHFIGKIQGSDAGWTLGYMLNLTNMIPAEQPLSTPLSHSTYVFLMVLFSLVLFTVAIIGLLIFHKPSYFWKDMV

h-NTPDase2 = molecular target: T2, h-NTPDase2 (Homo sapiens, UniProt Q9Y5L3); assay: h-NTPDase activity assay; format: biochemical; settings: for inhibition at 100 µM: read-out: % Inhibition h-NTPDase2
T2 sequence (Q9Y5L3 1-495): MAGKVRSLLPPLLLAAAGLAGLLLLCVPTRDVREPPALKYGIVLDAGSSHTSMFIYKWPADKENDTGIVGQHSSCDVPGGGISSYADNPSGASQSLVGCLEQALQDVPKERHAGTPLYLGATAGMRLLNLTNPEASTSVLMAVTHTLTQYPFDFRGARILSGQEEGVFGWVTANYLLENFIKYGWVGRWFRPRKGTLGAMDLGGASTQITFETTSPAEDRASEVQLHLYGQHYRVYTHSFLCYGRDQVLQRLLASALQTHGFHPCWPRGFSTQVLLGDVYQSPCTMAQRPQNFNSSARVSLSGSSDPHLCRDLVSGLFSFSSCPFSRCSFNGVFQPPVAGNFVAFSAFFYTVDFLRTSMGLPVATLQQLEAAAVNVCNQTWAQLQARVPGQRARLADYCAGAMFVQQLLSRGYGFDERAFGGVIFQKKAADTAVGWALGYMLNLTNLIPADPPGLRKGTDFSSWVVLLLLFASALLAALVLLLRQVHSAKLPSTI

h-NTPDase3 = molecular target: T3, h-NTPDase3 (Homo sapiens, UniProt O75355); assay: h-NTPDase activity assay; format: biochemical; settings: for inhibition at 100 µM: read-out: % Inhibition h-NTPDase3
T3 sequence (O75355 1-529): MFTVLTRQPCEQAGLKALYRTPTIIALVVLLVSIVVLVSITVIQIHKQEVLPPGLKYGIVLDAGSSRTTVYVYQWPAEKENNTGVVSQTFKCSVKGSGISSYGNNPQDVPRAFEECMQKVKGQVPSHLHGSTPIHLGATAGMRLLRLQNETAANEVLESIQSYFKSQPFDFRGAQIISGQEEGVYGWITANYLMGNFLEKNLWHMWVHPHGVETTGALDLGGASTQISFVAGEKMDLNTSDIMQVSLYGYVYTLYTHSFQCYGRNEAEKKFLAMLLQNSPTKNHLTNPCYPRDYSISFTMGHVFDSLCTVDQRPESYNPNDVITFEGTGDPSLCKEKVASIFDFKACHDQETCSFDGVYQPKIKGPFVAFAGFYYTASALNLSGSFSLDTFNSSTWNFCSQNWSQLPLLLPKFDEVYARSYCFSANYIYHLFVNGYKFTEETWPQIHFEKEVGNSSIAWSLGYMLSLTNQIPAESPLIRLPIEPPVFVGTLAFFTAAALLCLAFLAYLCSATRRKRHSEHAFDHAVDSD
Procedure, shortened: (§1)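 Human NTPDase1, -2, -3 or -8 came from COS-7 cells transfected with plasmids via Lipofectamine, harvested at 44–48 h, sonicated and cleared of nuclei, with protein measured by Bradford. Enzyme per well was 12, 37, 43 or 63 ng respectively. Compound (0.1 mM final) was pre-incubated 10 min at 37 °C in 50 mM Tris–HCl, 5 mM CaCl2, pH 7.4. The reaction was started with ATP (100 µM), run 15 min, and stopped with malachite green; Pi was read at 630 nm.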

h-NTPDase8 = molecular target: T4, h-NTPDase8 (Homo sapiens, UniProt Q5MY95); assay: h-NTPDase activity assay; format: biochemical
T4 sequence (Q5MY95 1-495): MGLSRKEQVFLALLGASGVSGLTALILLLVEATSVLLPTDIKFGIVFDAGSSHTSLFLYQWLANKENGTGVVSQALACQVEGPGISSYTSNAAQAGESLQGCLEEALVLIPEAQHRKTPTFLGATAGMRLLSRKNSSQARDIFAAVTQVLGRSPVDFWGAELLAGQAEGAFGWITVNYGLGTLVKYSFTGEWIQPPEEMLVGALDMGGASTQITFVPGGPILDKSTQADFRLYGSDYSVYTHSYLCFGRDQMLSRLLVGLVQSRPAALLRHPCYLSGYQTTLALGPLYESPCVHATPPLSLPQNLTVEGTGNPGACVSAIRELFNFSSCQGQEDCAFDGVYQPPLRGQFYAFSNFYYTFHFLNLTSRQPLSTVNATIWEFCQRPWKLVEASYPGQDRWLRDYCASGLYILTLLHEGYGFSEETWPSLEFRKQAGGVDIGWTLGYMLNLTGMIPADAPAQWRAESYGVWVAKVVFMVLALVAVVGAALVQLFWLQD

h-NPP1 = molecular target: T5, h-NPP1 (Homo sapiens, UniProt P22413); assay: h-NPP1 activity assay; format: biochemical; settings: for inhibition at 100 µM: read-out: % Inhibition h-NPP1
T5 sequence (P22413 1-925): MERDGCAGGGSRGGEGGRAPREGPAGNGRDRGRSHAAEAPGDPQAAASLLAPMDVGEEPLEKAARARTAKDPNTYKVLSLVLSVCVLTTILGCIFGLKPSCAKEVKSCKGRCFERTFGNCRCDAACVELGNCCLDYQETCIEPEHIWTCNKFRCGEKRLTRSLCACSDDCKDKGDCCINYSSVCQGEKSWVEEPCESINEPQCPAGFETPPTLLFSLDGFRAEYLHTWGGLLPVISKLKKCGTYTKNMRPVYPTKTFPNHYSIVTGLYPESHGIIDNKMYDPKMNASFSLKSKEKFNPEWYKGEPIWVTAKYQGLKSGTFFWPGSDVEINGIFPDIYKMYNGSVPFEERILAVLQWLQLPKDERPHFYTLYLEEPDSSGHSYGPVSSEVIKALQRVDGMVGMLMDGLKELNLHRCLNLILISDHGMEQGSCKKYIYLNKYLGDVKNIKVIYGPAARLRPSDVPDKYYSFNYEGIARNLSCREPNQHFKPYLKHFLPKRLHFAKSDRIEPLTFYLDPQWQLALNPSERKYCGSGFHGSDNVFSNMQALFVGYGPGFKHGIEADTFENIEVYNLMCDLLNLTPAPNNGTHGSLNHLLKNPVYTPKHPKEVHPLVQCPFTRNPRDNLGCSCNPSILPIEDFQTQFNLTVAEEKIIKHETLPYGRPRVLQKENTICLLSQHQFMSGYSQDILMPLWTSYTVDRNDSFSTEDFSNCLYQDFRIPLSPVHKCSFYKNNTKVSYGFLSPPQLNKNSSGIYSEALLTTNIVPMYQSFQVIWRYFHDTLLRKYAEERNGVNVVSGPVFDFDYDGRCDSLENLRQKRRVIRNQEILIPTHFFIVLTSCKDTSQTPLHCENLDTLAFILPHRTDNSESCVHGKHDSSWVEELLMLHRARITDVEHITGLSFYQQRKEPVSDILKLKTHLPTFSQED

h-e5’NT = molecular target: T6, h-e5’NT (Homo sapiens, UniProt P21589); assay: h-e5’NT activity assay; format: biochemical; settings: for inhibition at 100 µM: read-out: % Inhibition h-e5’NT
T6 sequence (P21589 27-574): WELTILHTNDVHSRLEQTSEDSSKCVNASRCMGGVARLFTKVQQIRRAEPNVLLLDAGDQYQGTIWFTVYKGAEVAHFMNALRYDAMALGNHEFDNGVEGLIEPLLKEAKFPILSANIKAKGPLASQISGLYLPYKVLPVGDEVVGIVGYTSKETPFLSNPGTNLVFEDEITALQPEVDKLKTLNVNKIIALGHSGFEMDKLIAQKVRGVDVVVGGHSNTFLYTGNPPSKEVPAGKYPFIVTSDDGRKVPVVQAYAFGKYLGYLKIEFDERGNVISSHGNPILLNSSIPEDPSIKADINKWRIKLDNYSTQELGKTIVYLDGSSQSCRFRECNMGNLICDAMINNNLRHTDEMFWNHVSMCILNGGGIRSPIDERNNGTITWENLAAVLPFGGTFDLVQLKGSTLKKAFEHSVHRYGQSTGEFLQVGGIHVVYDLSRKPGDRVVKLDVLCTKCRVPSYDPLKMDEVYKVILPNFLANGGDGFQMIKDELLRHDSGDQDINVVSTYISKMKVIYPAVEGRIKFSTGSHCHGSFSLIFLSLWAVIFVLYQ
Procedure, shortened: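 Human ecto-5′-nucleotidase from transfected COS-7 cells was pre-incubated 10 min at 37 °C with compound (0.1 mM final) in 50 mM Tris–HCl with MgCl₂ and CaCl₂, pH 7.4. The reaction was started with AMP (2 mM solution as added) and run 20 min at 37 °C. Released phosphate was detected with malachite green at 630 nm, in triplicate.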

MTT assay = format: cell-based, human; settings: human, MCF-7 breast cancer cells, MCF-7, 100 μM; for cytotoxicity at 24 h, 100 µM: % Cytotoxicity ± SD; for viability at 24 h, 100 µM: % Viability
[1] = tested on: MCF-7 breast cancer cells; assay: MTT assay; format: cell-based, human; settings: MCF-7, 100 μM, 24 h, 100 µM
h-NTPDases = assay: h-NTPDase activity assay, all four isoenzymes; format: biochemical, human
Procedure, shortened: as §1

[2] = tested on: h-NTPDase1, -2, -3, and -8 isoenzymes, h-NPP1, and h-e5′NT; assay: Enzymatic assays, all ectonucleotidases; format: biochemical, human; settings: at 100 µM

IC50 (h-NTPDase1)	IC50 (h-NTPDase2)	IC50 (h-NTPDase3)	IC50 (h-NTPDase8)	inhibition at 100 µM (h-NTPDase1)	inhibition at 100 µM (h-NTPDase2)	inhibition at 100 µM (h-NTPDase3)	IC50 (h-NPP1)	inhibition at 100 µM (h-NPP1)	IC50 (h-e5’NT)	inhibition at 100 µM (h-e5’NT)	activity against all four h-NTPDase isoenzymes (h-NTPDases)	inhibition at 100 µM (h-NTPDase8; read-out: % Inhibition h-NTPDase8, at 100 µM)	% inhibition for all enzymes except h-e5′NT [2]	SMILES	cytotoxicity at 24 h, 100 µM (MTT assay)	viability at 24 h, 100 µM (MTT assay)	% Viability [1]	% Cytotoxicity ± SD [1]
16.1 ± 1.02 µM	24.1 ± 3.01 µM	4.31 ± 0.41 µM	101 ± 2.34 µM	–	–	–	–	–	–	–	–	–	–	Nc1c(S(=O)(=O)O)cc(Nc2ccc(Nc3nc(Cl)nc(Nc4cccc(S(=O)(=O)O)c4)n3)c(S(=O)(=O)O)c2)c2c1C(=O)c1ccccc1C2=O [Reactive blue 2, reference compound]	–	–	–	–
–	–	–	–	33.1%	26.2%	35.6%	13.5 ± 1.24 µM	85.5%	0.44 ± 0.07 µM	72.4%	poor activity	–	–	O=C(NCc1ccc(Cl)cc1Cl)c1ccc2ncccc2c1 [Compound 4j, N-(2,4-dichlorobenzyl)quinoline-6-carboxamide]	55 ± 1.36%	43 to 45%	45.0%	–
–	–	–	–	–	–	–	–	–	42.1 ± 7.8 µM	–	–	–	–	Cc1ccc(C(=O)Nc2ccc(S(=O)(=O)O)c3cc(S(=O)(=O)O)cc(S(=O)(=O)O)c23)cc1NC(=O)c1cccc(NC(=O)Nc2cccc(C(=O)Nc3cc(C(=O)Nc4ccc(S(=O)(=O)O)c5cc(S(=O)(=O)O)cc(S(=O)(=O)O)c45)ccc3C)c2)c1 [Suramin, reference compound]	–	–	–	–
–	–	–	–	19.5%	39.6%	25.1%	–	–	0.99 ± 0.13 µM	54.9%	poor activity	29.8%	less than 50%	COc1ccc(CNC(=O)c2ccc3ncccc3c2)c(OC)c1 [Compound 4i, N-(2,4-dimethoxybenzyl)quinoline-6-carboxamide]	41.5 ± 0.31%	58.5%	–	–
–	–	–	–	37%	–	30.6%	0.23 ± 0.02 µM	67%	0.092 ± 0.02 µM	67.9%	poor activity	–	–	O=C(NCc1ccc(Cl)cc1)c1ccc2ncccc2c1 [Compound 4a, N-(4-chlorobenzyl)quinoline-6-carboxamide]	37%	62.7%	–	37.3 ± 1.80%
